From ChEMBL document CHEMBL1150203, “Antimicrobial diterpenes of Croton sonderianus, 1. Hardwickic and 3,4-secotrachylobanoic acids” (1991) come the findings set out here.

In test [1] the test system is Saccharomyces cerevisiae. In words: Antifungal activity against Saccharomyces cerevisiae ATCC 9763 at 1 mg/ml after 72 hrs by agar-well diffusion assay. It is filed as functional. The method in brief:
(§1)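 Fungi and yeasts streaked on mycophil agar from broth culture diluted 1:10 in sterile water; 100 μl of compound at 1 mg/ml placed in 11 mm cork-borer wells; plates held at 30°. Inhibition zone width (mm) recorded at 48 and 72 h and coded – to ++++ (1–2, 3–6, 7–12, >13 mm); amphotericin B positive control.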
(In general: A growth-free zone around the sample is the usual read-out of agar diffusion tests.)

The subject of test [2] is Candida albicans. The experiment in a line: Antifungal activity against Candida albicans ATCC 10231 at 1 mg/ml after 48 hrs by agar-well diffusion assay. The class given is functional. Conditions: ATCC 10231, 48 h, read-out: IZ. Put shortly:
as §1

For test [3], the system named is Candida albicans. In words: Antifungal activity against Candida albicans ATCC 10231 at 1 mg/ml after 72 hrs by agar-well diffusion assay. It is filed as functional. The following applies: ATCC 10231, 72 h, read-out: IZ. The method in brief: as §1
Test [4] deals with Aspergillus niger. The experiment in a line: Antifungal activity against Aspergillus niger ATCC 16888 at 1 mg/ml after 48 hrs by agar-well diffusion assay. It is filed as functional. The method in brief: as §1
The test system of test [5] is Aspergillus niger. In words: Antifungal activity against Aspergillus niger ATCC 16888 at 1 mg/ml after 72 hrs by agar-well diffusion assay. The class given is functional. Put shortly:
as §1

The subject of test [6] is Trichophyton mentagrophytes. The experiment in a line: Antifungal activity against Trichophyton mentagrophytes ATCC 9972 at 1 mg/ml after 48 hrs by agar-well diffusion assay. Conditions: ATCC 9972, 48 h, read-out: IZ. It is filed as functional. Put shortly: as §1
Test [7] has as its system Trichophyton mentagrophytes. In words: Antifungal activity against Trichophyton mentagrophytes ATCC 9972 at 1 mg/ml after 72 hrs by agar-well diffusion assay. It is filed as functional. Conditions: ATCC 9972, 72 h, read-out: IZ. The method in brief:
as §1

Test [8] has as its system Trametes sanguinea. In words: Antifungal activity against Polyporus sanguineus ATCC 16422 at 1 mg/ml after 48 hrs by agar-well diffusion assay. The class given is functional. Conditions: for zone of inhibition at 1000 µg/mL: ATCC 16422, 48 h, read-out: IZ. The method in brief:
as §1

For test [9], the system named is Trametes sanguinea. In words: Antifungal activity against Polyporus sanguineus ATCC 16422 at 1 mg/ml after 72 hrs by agar-well diffusion assay. It is filed as functional. Conditions: for zone of inhibition at 1000 µg/mL: ATCC 16422, 72 h, read-out: IZ. Put shortly: as §1
Test [10] concerns Helminthosporium. The experiment in a line: Antifungal activity against Helminthosporium ATCC 4671 at 1 mg/ml after 48 hrs by agar-well diffusion assay. It is filed as functional. The following applies: ATCC 4671, 48 h, read-out: IZ. Put shortly:
as §1

Test [11] has as its system Helminthosporium. In words: Antifungal activity against Helminthosporium ATCC 4671 at 1 mg/ml after 72 hrs by agar-well diffusion assay. Conditions: for zone of inhibition at 1000 µg/mL: ATCC 4671, 72 h, read-out: IZ. The class given is functional. Put shortly:
as §1

Test [12] has as its system Bacillus subtilis. The experiment in a line: Antibacterial activity against Bacillus subtilis ATCC 6633 after 24 hrs by twofold serial dilution method. It is filed as functional. The following applies: ATCC 6633, 24 h.
Test [13] concerns Bacillus subtilis. In words: Antibacterial activity against Bacillus subtilis ATCC 6633 after 48 hrs by twofold serial dilution method. Conditions: ATCC 6633, 48 h. It is filed as functional.
Test [14] relates to Trichophyton mentagrophytes. In words: Antifungal activity against Trichophyton mentagrophytes ATCC 9972 after 24 hrs by twofold serial dilution method. Conditions: ATCC 9972, 24 h. The class given is functional.
Test [15] relates to Trichophyton mentagrophytes. The experiment in a line: Antifungal activity against Trichophyton mentagrophytes ATCC 9972 after 48 hrs by twofold serial dilution method. Conditions: ATCC 9972, 48 h. It is filed as functional.
In test [16] the test system is Bacillus subtilis. In words: Antibacterial activity against Bacillus subtilis ATCC 6633 at 1 mg/ml after 24 hrs by agar-well diffusion assay. It is filed as functional. The following applies: ATCC 6633, 24 h, read-out: IZ. Put shortly: (§2)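 Agar-well diffusion on eugon agar, bacteria streaked by quadrant method from broth culture diluted 1:10 in sterile water; 11 mm wells given 100 μl of compound at 1 mg/ml; 37° incubation. Zone width (mm) read at 24 and 48 h, coded –, + (1–2), ++ (3–6), +++ (7–12), ++++ (>13); streptomycin sulfate positive control.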

Test [17] has as its system Bacillus subtilis. In words: Antibacterial activity against Bacillus subtilis ATCC 6633 at 1 mg/ml after 48 hrs by agar-well diffusion assay. It is filed as functional. Conditions: ATCC 6633, 48 h, read-out: IZ. The method in brief:
as §2

Test [18] concerns Escherichia coli. In words: Antibacterial activity against Escherichia coli ATCC 10536 at 1 mg/ml after 24 hrs by agar-well diffusion assay. It is filed as functional. Put shortly:
as §2

Test [19] deals with Escherichia coli. In words: Antibacterial activity against Escherichia coli ATCC 10536 at 1 mg/ml after 48 hrs by agar-well diffusion assay. The class given is functional. Put shortly: as §2
Test [20] relates to Staphylococcus aureus. In words: Antibacterial activity against Staphylococcus aureus ATCC 6538 at 1 mg/ml after 24 hrs by agar-well diffusion assay. The class given is functional. Conditions: ATCC 6538, 24 h, read-out: IZ. The method in brief: as §2
Test [21] has as its system Staphylococcus aureus. In words: Antibacterial activity against Staphylococcus aureus ATCC 6538 at 1 mg/ml after 48 hrs by agar-well diffusion assay. It is filed as functional. The following applies: ATCC 6538, 48 h, read-out: IZ. The method in brief: as §2
The subject of test [22] is Mycolicibacterium smegmatis. The experiment in a line: Antibacterial activity against Mycobacterium smegmatis ATCC 607 at 1 mg/ml after 48 hrs by agar-well diffusion assay. It is filed as functional. The following applies: ATCC 607, 48 h, read-out: IZ. Put shortly: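 Quadrant-streaked eugon agar plates (broth culture diluted 1:10 in water) with 11 mm wells receiving 100 μl of 1 mg/ml compound, incubated at 37°; inhibition zone width in mm scored at 48 h and 72 h as –, +, ++, +++, ++++ (1–2, 3–6, 7–12, >13 mm); streptomycin sulfate control.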

The subject of test [23] is Pseudomonas aeruginosa. The experiment in a line: Antibacterial activity against Pseudomonas aeruginosa ATCC 15442 at 1 mg/ml after 24 hrs by agar-well diffusion assay. The class given is functional. Put shortly: as §2
The subject of test [24] is Pseudomonas aeruginosa. In words: Antibacterial activity against Pseudomonas aeruginosa ATCC 15442 at 1 mg/ml after 48 hrs by agar-well diffusion assay. The class given is functional. Put shortly:
as §2

Test [25] relates to Saccharomyces cerevisiae. In words: Antifungal activity against Saccharomyces cerevisiae ATCC 9763 at 1 mg/ml after 48 hrs by agar-well diffusion assay. It is filed as functional. Put shortly: as §1
Test [26] has as its system Mycolicibacterium smegmatis. The experiment in a line: Antibacterial activity against Mycobacterium smegmatis ATCC 607 at 1 mg/ml after 48 hrs by agar-well diffusion assay. Conditions: ATCC 607, 48 h, read-out: IZ.
In test [27] the test system is Saccharomyces cerevisiae. In words: Antifungal activity against Saccharomyces cerevisiae ATCC 9763 after 24 hrs by twofold serial dilution method. The class given is functional. The following applies: ATCC 9763, 24 h.
Test [28] concerns Saccharomyces cerevisiae. In words: Antifungal activity against Saccharomyces cerevisiae ATCC 9763 after 48 hrs by twofold serial dilution method. The following applies: ATCC 9763, 48 h. The class given is functional.

Each structure is given as a SMILES string. In brackets after ≈: the same amount, converted by molar mass. Activity calls are given as the source filed them. No cut-off for these calls is given here. A value given as a limit tells only on which side of the number the result lay.

Consider `C[C@@H]1CC[C@@]2(C)C(C(=O)O)=CCC[C@@H]2[C@@]1(C)CCc1ccoc1`, for which the “inhibition zone (IZ)” value in the test with Saccharomyces cerevisiae [1], in the test on Aspergillus niger [4], with Aspergillus niger [5], in the test with Trametes sanguinea [8], with Trametes sanguinea [9] and with Escherichia coli [18] was “inactive” in each case. Besides, the “inhibition zone (IZ)” value with Escherichia coli [19], in the test on Pseudomonas aeruginosa [23], in the test with Pseudomonas aeruginosa [24] and in the test with Saccharomyces cerevisiae [25] was “inactive” throughout. Also, the zone of inhibition at 1000 µg/mL in the test with Candida albicans [2] worked out at 1 mm; in the test on Candida albicans [3], 3 mm; in test [6], 7 mm; in test [7], 3 mm; in the test with Helminthosporium [10], 3 mm; in the test on Helminthosporium [11] it was 3 mm. Further, the zone of inhibition at 1000 µg/mL came out at 7 mm in the test on Bacillus subtilis [16]; 7 mm with Bacillus subtilis [17]; 3 mm in the test with Staphylococcus aureus [20]; 3 mm in the test with Staphylococcus aureus [21]; 7 mm in test [22]; 7 mm in test [26]. For the same compound, the MIC (usually the lowest concentration that inhibits growth of the organism) is 0.78 µg/mL (≈ 2.46 µM) against Bacillus subtilis [12], 1.56 µg/mL (≈ 4.93 µM) against Bacillus subtilis [13], 25 µg/mL (≈ 79 µM) in test [14] and 25 µg/mL (≈ 79 µM) in [15].
For `C=C(C)[C@@H]1CC[C@@]23C[C@@H]4[C@@H](C[C@H]2[C@]1(C)CCC(=O)O)[C@@]4(C)C3`, the “inhibition zone (IZ)” value with Saccharomyces cerevisiae [1], in the test on Aspergillus niger [4], in the test on Aspergillus niger [5], in the test on Helminthosporium [11], with Escherichia coli [18] and in the test on Escherichia coli [19] was “inactive” in each case. Moreover, the “inhibition zone (IZ)” value in the test with Pseudomonas aeruginosa [23], in the test on Pseudomonas aeruginosa [24] and with Saccharomyces cerevisiae [25] was “inactive” in each case. In addition, the zone of inhibition at 1000 µg/mL in the test on Candida albicans [2] amounted to 3 mm; in the test on Candida albicans [3] it was 3 mm; in test [6], 3 mm; in test [7], 1 mm; in the test on Trametes sanguinea [8], 3 mm; with Trametes sanguinea [9] it was 1 mm. Moreover, the zone of inhibition at 1000 µg/mL with Helminthosporium [10] is 1 mm; with Bacillus subtilis [16], greater than 12 mm; in the test with Bacillus subtilis [17] it was 7 mm; with Staphylococcus aureus [20] it was 7 mm; in the test with Staphylococcus aureus [21], 7 mm; in test [22], 7 mm. Moreover, the zone of inhibition at 1000 µg/mL in [26] stood at 7 mm. The MIC with Bacillus subtilis [12] is 25 µg/mL (≈ 82.7 µM); in the test on Bacillus subtilis [13] it was 25 µg/mL (≈ 82.7 µM); in the test on Saccharomyces cerevisiae [27], 100 µg/mL (≈ 331 µM); against Saccharomyces cerevisiae [28] it was 100 µg/mL (≈ 331 µM).
With `C[C@@H]1[C@H](O)[C@@H](C)/C=C/C=C/C=C/C=C/C=C/C=C/C=C/[C@H](O[C@@H]2O[C@H](C)[C@@H](O)[C@H](N)[C@@H]2O)C[C@@H]2O[C@](O)(C[C@@H](O)C[C@@H](O)[C@H](O)CC[C@@H](O)C[C@@H](O)CC(=O)O[C@H]1C)C[C@H](O)[C@H]2C(=O)O` [AMPHOTERICIN B], the zone of inhibition at 1000 µg/mL was 7 mm in the test with Saccharomyces cerevisiae [1] (ATCC 9763, 72 h, read-out: IZ); 7 mm in the test with Candida albicans [2]; 7 mm with Candida albicans [3]; 7 mm with Aspergillus niger [4] (ATCC 16888, 48 h, read-out: IZ); 7 mm with Aspergillus niger [5] (ATCC 16888, 72 h, read-out: IZ); 7 mm in test [6]. Moreover, the zone of inhibition at 1000 µg/mL in test [7] was 7 mm; in the test on Trametes sanguinea [8] it was greater than 12 mm; in the test on Trametes sanguinea [9] it was greater than 12 mm; in the test with Helminthosporium [10], greater than 12 mm; in the test with Helminthosporium [11], greater than 12 mm; with Saccharomyces cerevisiae [25] (ATCC 9763, 48 h, read-out: IZ), 7 mm. Besides, the MIC was determined as 0.78 µg/mL (≈ 0.844 µM) in test [14], 0.78 µg/mL (≈ 0.844 µM) in test [15], 6.25 µg/mL (≈ 6.76 µM) in the test on Saccharomyces cerevisiae [27] and 12.5 µg/mL (≈ 13.5 µM) against Saccharomyces cerevisiae [28].
